Data as given in PMC5761012 (Journal of Pharmaceutical Analysis, 2013).

Key:
[1] = Analyte stability in human plasma and phosphate buffer; assay type: in vitro ADME; conditions: for time stable at ambient temperature / reduction of the concentration after three freeze–thaw cycles: QC samples; for time stable at ambient temperature: human plasma and phosphate buffer, three concentration levels; for reduction of the concentration after three freeze–thaw cycles: −20 °C to room temperature; for time stable in auto-sampler conditions: processed QC samples, 15 °C
Procedure, shortened: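 Processed QC samples in human plasma and pH 7.4 phosphate buffer were tested at three concentration levels, three replicates each. Conditions were 6 h at ambient temperature, or three freeze (−20 °C)/thaw (room temperature) cycles followed by 24 h at 15 °C in the auto-sampler. Separately, samples were held 96 h at 4 °C. Mean UPLC–ESI-MS/MS concentrations were compared with freshly prepared QC samples.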

human plasma proteins = test: Human plasma protein binding by equilibrium dialysis with UPLC-MS/MS; assay type: in vitro ADME; conditions: for Kd at 72 h: human, human plasma (equilibrium dialysis against phosphate buffer); for maximum binding ability β: modified Scatchard equation, extract 1.2 to 60 μg/mL, human plasma, Pt 71.28 g/L
Procedure, shortened: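 Blank human plasma was placed in 10 kDa dialysis bags (pre-soaked in pH 7.4 phosphate buffer) and dialysed at 4 °C for 72 h against buffer containing the aqueous plant extract (1.2–60 µg/mL). Inside-bag concentration gave total drug; outside gave free drug. Analysis was by UPLC–ESI-MS/MS after methanol/formic acid protein precipitation, with matrix-specific 1/x² weighted calibration. Parameters came from a modified Scatchard fit using Pt 71.28 g/L (Lowry) and plasma water 99.25%.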

time stable at ambient temperature [1]	reduction of the concentration after three freeze–thaw cycles [1] [%]	time stable in auto-sampler conditions [1] [h]	Kd at 72 h (human plasma proteins) [µM]	maximum binding ability β (human plasma proteins) [µmol/g]	SMILES
at least 6 h	< 10	≥ 24	26.6	2.685	O=c1cc(-c2ccc(O)c(O)c2)oc2c([C@@H]3O[C@H](CO)[C@@H](O)[C@H](O)[C@H]3O)c(O)cc(O)c12 [orientin]
at least 6 h	< 10	≥ 24	5.29	0.6420	C[C@@H]1O[C@@H](Oc2c(-c3ccc(O)c(O)c3)oc3cc(O)cc(O)c3c2=O)[C@H](O)[C@H](O)[C@H]1O [quercitrin]
at least 6 h	< 10	≥ 24	19.7	1.650	O=c1cc(-c2ccc(O)cc2)oc2c([C@@H]3O[C@H](CO)[C@@H](O)[C@H](O)[C@H]3O)c(O)cc(O)c12 [vitexin]
